# Measured values reported in ChEMBL document CHEMBL4406851, “Design, synthesis and biological evaluation of cinnamic acid derivatives with synergetic neuroprotection and angiogenesis effect” (Eur J Med Chem, 2019).
# The source made the active and inactive calls. The rule behind the calls is not given here.
# Assays:
# [1] = test system: SH-SY5Y; experiment: Protection against H2O2-induced apoptosis in human SH-SY5Y cells assessed as increase in cell number preincubated for 24 hrs followed by H2O2 addition measured after 4 hrs by DAPI staining based inverted phase contrast microscopic analysis; assay type: functional
# Summary of the method: (§1)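 Cells at 3.5×10^4 cells/mL in 24-well plates were pretreated 24 h with compound at three concentrations, then H2O2 (4.8 mM stock) for 4 h. After PBS washes, cells were fixed in 4% paraformaldehyde/70% cold ethanol for 10 min. Staining was 6% Giemsa or DAPI for 5 min in the dark. Random fields were photographed at 200× by microscope, alongside control and model groups.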
# [2] = test system: HBMEC-2; experiment: Protection against H2O2-induced apoptosis in human HBMEC2 cells assessed as decrease in nuclear fragmentation preincubated for 24 hrs followed by H2O2 addition measured after 4 hrs by DAPI staining based inverted phase contrast microscopic analysis; assay type: functional, cell-based; summary of the method: as §1
# [3] = test system: SH-SY5Y; experiment: Inhibition of H2O2-induced apoptosis in human SH-SY5Y cells assessed as necrotic cells at 3.13 uM preincubated for 24 hrs followed by H2O2 addition measured after 4 hrs by Annexin V-FITC/propidium iodide staining based flow cytometry (reference value: 0.9 %); assay type: functional; design: scale not given: the % may be the effect or the level left
# Summary of the method: (§2)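 Cells were seeded at 3.5×10^4 cells/mL in 6-well plates at 37 °C, 5% CO2. Compound was added at three concentrations for 24 h, then H2O2 (4.8 mM stock solution) to model and drug wells for 4 h. Cells were collected, washed in cold PBS and resuspended in annexin-binding buffer. Staining was annexin V-FITC 10 min, then PI 5 min, in the dark, followed by flow cytometry with quadrant gating.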
# [4] = Inhibition of H2O2-induced apoptosis in human HBMEC2 cells assessed as late apoptotic cells at 6.25 uM preincubated for 24 hrs followed by H2O2 addition measured after 4 hrs by Annexin V-FITC/propidium iodide staining based flow cytometry (reference value: 29.4 %); assay type: functional, HBMEC-2; design: scale not given: the % may be the effect or the level left; summary of the method: as §2
# [5] = test system: HBMEC-2; experiment: Protection against H2O2-induced apoptosis in human HBMEC2 cells assessed as reduction in cell disruption at 1.56 to 6.25 uM preincubated for 24 hrs followed by H2O2 addition measured after 4 hrs by Giemsa staining based inverted phase contrast microscopic analysis; assay type: functional; summary of the method: as §1
smiles,measurement,setting,value
COc1cc(CNC(=O)/C=C/c2cc(OC)c(OC)cc2OC)ccc1O,Activity,[1],Dose-dependent effect
same,Activity,[2],Dose-dependent effect
same,Activity,[3],0.1%
same,Activity,[4],10.2%
same,Activity,[5],Active
